MLL AF4-AF9 inh: inhibitors of human MLL-AF4/AF9 interaction. AlphaScreen, biotin-AF4 peptide binding to FLAG-AF9. inhibition, % at 10 µM. 0.47% of 350,000 active. AID 651704;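 active = every replicate reaching a set inhibition limit, whatever the replicate mean, cut at about 25% in these data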;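 note: 0% = plate neutral control median and 100% = total signal loss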
FN deposition inh: fibronectin deposition inhibition; 0.086% of 350,000 active; inhibition, % at 12.6 µM; AID 743247; AH1F fibroblasts, Alexa488-fibronectin deposition fluorescence, overnight;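 active = mean inhibition across replicates of 30% or more, regardless of how many single replicates reach that level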;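 note: positive control wells lacked labelled fibronectin entirely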
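Material: AH1F fibroblast monolayer depositing Alexa488-labelled fibronectin into matrix | Input: 10000 AH1F cells/well | Medium: DMEM plus 2% serum, read in PBS | Reagent: Alexa488-fibronectin, 24 nM final in well | Compound dosing: One dose per compound, pinned | Schedule: 1 h adhesion, overnight exposure | Measured by: Fluorescence at 485 nm excitation, 525 nm emission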
NSD2 inh: inhibitors of human histone methyltransferase NSD2. 0.54% of 310,000 active. NSD2 peptide methylation, AlphaScreen, 120 min. inhibition, % at 12.5 µM. O96028. AID 743445; in the data active = inhibition above about 50%
RAD54 inh: inhibitors of human RAD54 branch migration | 0.14% of 360,000 active | inhibition, % at 10.4 µM | RAD54 Holliday junction branch migration, FAM/BHQ fluorescence | Q92698;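 active = mean normalized replicate activity at least 40 and at least half of replicates scoring 40 or more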;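 note: 0% = median of neutral control wells and 100% = median of positive control wells; inhibitors cause a drop in the FAM fluorescence signal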
N-glyco inh: blocks N-linked glycosylation in D54 reporter cells. reporter increase, % at 12.5 µM. 0.23% of 360,000 active. D54 ERlucT glycosylation luciferase reporter, 24 h; percent of 100 nM tunicamycin response. AID 588692;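 active = mean luciferase reporter signal, scaled so untreated is 0 and the glycosylation-blocking control 100, at or above a set limit in every replicate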;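 note: luciferase carries N-glycosylation sites so blocking glycosylation raises the light; 0% = median of neutral control wells and 100% = median of 100 nM tunicamycin wells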
RAD52 anneal inh: inhibitors of human RAD52 DNA annealing. recombinant RAD52 DNA annealing, FRET fluorescence. 0.46% of 360,000 active. inhibition, % at 18.7 µM;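 active = every replicate showing at least 50% inhibition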
Target sequence (P43351 whole entry, looked up): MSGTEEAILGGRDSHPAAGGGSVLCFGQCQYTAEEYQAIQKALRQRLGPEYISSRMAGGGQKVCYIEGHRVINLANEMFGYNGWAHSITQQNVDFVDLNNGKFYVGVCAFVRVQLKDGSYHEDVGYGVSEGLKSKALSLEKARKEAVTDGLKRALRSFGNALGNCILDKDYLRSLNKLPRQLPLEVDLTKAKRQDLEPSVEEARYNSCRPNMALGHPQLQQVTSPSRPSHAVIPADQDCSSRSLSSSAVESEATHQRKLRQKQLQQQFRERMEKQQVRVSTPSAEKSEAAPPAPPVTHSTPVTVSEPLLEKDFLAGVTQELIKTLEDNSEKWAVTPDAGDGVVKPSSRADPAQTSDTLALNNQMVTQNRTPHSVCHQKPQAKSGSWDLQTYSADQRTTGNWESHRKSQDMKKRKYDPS
Alpha artifact: counter-screen for NSD2 inhibitors: AlphaScreen artifacts; shares compounds with NSD2 inh; AlphaScreen artifact counterscreen, preloaded methylated H4 peptide; AC35, µM (titrated, usually from 10 µM), for the others: at the highest dose activity change, negative = signal loss; 9.4% of 1,500 active; call rule not given here
An asterisk follows results filed as active; u = inconclusive; x = no result shown; + = active, no number. The list is not random: actives were taken first. Their share in the collection is about 1.2%.

SMILES	MLL AF4-AF9 inh	FN deposition inh	NSD2 inh	RAD54 inh	N-glyco inh	RAD52 anneal inh	Alpha artifact
Cc1ccc(O)c(NC(=O)c2cc3nc4c(c(C(F)(F)F)n3n2)CCc2ccccc2-4)c1	x	x	70*	-6	1	x	-4%
COc1ccc(N2C(=O)C3C(C2=O)C(C(=O)c2ccc(Cl)cc2)N2CCCC32)cc1 (centres undefined)	0	-6	79*	x	16	-147	-7%
COc1ccc(OC)c(NC(=O)C2COc3ccccc3O2)c1 (centres undefined)	x	x	-1	3	1	x	x
COc1ccc(C(=O)c2nccc3cc(OC)c(OC)cc23)cc1OC	x	x	90*	33	3	x	-1%
O=C(NN1CCOCC1)c1cc(-c2ccccc2)nc2ccccc12	x	4	x	-6	1	x	x
COc1ccc2c3c(n(C)c2c1)[C@@H](CO)N(Cc1ccccn1)CC31CN(C(=O)NC(C)C)C1	-7	x	x	x	x	-56	x
O=C(NCCc1ccccc1)[C@H]1[C@H](CO)[C@H]2Cn3c(cccc3=O)[C@@H]1N2C(=O)C1CCC1	-2	x	x	2	x	23	x
Cc1ccc2c(c1C)-c1c(ccc(C)c1C)C(=O)C2=O	15	9	85*	x	-15	-7	-8%
COc1ccc(S(=O)(=O)N[C@H]2C=C[C@@H](CC(=O)NCc3ccccc3F)O[C@H]2CO)cc1	-12	-3	x	5	x	7	x
O=c1c2ccccc2nnn1CSc1nc2ccccc2c(=O)n1CCCO	-1	-2	52*	-7	-2	-20	1%
COc1cc2cc(C)c(SCC(=O)N3c4ccccc4Sc4ccccc43)nc2cc1OC	x	x	-1	x	x	x	x
CC(C)(C)OC(=O)N1CCN(C(=O)c2ncn(Cc3ccccc3)c2C(=O)N2CCN(C(=O)OC(C)(C)C)CC2)CC1	-1	-2	x	-2	0	1	x
Cn1c(NC(=O)CCC2CCCCC2)cc(=O)n(C)c1=O	3	9	x	-3	-9	-64	x
CCOc1ccc(NC(=O)CSc2nc3ccccc3c(=O)n2CCCC(=O)N2CCCC2)cc1	x	4	118*	5	0	x	3%
Cc1ccc(NC(=S)NCC2CCCO2)cc1C (centres undefined)	x	x	7	7	x	x	x
C[C@H](CO)N1C[C@H](C)[C@@H](CN(C)Cc2ccncc2)Oc2ccc(NS(=O)(=O)c3ccccc3)cc2CC1=O	5	1	x	-5	x	-6	x
COCC(=O)Nc1ccc2c(c1)[C@H]1C[C@H](CC(=O)NCc3cc(F)ccc3F)O[C@H](CO)[C@H]1O2	x	-12	x	4	x	x	x
Cc1cccc(OCC(=O)N/N=C/c2sc(=O)n(Cc3cccc(C(=O)O)c3)c2Cl)c1	-6	1	-1	-12	2	-41	x
CCOC(=O)CCCCC(=O)c1[nH]c(=O)[nH]c1CSc1nc2ccccc2[nH]1	u	x	100*	2	3	-6	-4%
COCCNC(=O)Cc1c(C)c2c(cc(C)c3c(C)coc32)oc1=O	-1	7	51*	-11	1	-5	3%
CO[C@@H]1CN(C)C(=O)c2ccc(NS(=O)(=O)C3CCCCC3)cc2OC[C@H](C)NC[C@H]1C	-1	-12	x	2	x	-3	x
Cc1ccc(S(=O)(=O)N2CCC(NC(=O)c3cccnc3)CC2)cc1Cl	2	-2	63*	9	6	-11	-4%
O=C(O)CCCCCn1c(SCC(=O)c2ccc(O)c(O)c2)nc2ccsc2c1=O	x	5	91*	x	-3	x	-14%
COc1cc([N+](=O)[O-])c(OC)cc1Nc1ccccc1C(=O)O	3	3	15	x	x	-33	x
CN(Cc1nc2ccccc2c(=O)[nH]1)C(=O)c1cc2c(s1)CCCCC2	-2	-1	52*	-5	1	-2	-2%
SMILES	MLL AF4-AF9 inh	FN deposition inh	NSD2 inh	RAD54 inh	N-glyco inh	RAD52 anneal inh	Alpha artifact
CC(C)(C)c1cc[n+](C2=C([O-])c3ccccc3C(=O)/C2=N\S(=O)(=O)c2cccs2)cc1	-2	7	62*	-21	-20	2	-6%
N[C@@H](CO)c1nnc([C@H](CCC(=O)O)NC(=O)C2CCNCC2)o1	-2	8	x	-12	1	1	x
Nc1nnc2c(n1)CCCC2	x	-4	58*	-46	-9	x	7%
C[C@@H]1CN([C@H](C)CO)C(=O)c2cc(-c3cccc(F)c3)cnc2O[C@H]1CN(C)C(=O)C1CC1	x	-1	x	x	x	x	x
Cc1c(C)c2cc(Cl)c(O)c(CN(C)C)c2oc1=O	x	4	119*	4	0	x	-2%
Oc1ccc(CN2CCN(Cc3ccccc3)CC2)c2cccnc12	x	12	x	-9	7	x	x
C[C@H](CO)N1C[C@H](C)[C@@H](CN(C)C(=O)Nc2ccc(F)cc2)Oc2cc(-c3ccc(F)cc3)ccc2S1(=O)=O	x	21	x	x	x	x	x
CCN(CC)CCNC(=O)c1cc(-c2ccc(Br)s2)nc2ccccc12	8	-8	3	-3	2	-9	x
COc1ccc(C2SCCN2S(=O)(=O)c2ccccc2)cc1 (centres undefined)	-1	12	99*	x	-1	2	-1%
C[C@@H]1CN([C@@H](C)CO)C(=O)c2cccc(NS(=O)(=O)c3cccs3)c2O[C@@H]1CN(C)S(=O)(=O)c1cccs1	-11	x	x	-4	x	-80	x
CC(=O)c1ccc(NC(=S)NCCc2cccc(Cl)c2)cc1	3	-2	53*	x	0	-19	-2%
CO[C@H]1CN(C)C(=O)c2cc(NC(=O)C3CCC3)ccc2OC[C@@H](C)N(C(=O)NC(C)C)C[C@H]1C	-1	-4	x	9	x	3	x
CCOc1ccccc1NC(=O)C1CCCN1C(=O)c1cccs1 (centres undefined)	-1	1	108*	1	3	9	-6%
CC[C@@H](C)[C@@H]1CN([C@@H](C)CN2CCC[C@H]2CN2C(N)=NC[C@H]2CC(C)C)C(=N)N1CCc1ccc(Cl)c(Cl)c1	15	4	x	16	1	37	x
COC(=O)c1c(NC(=O)C(C)C)sc(C(=O)N2CCOCC2)c1C	0	4	105*	-9	2	-12	-6%
CCOc1ccc(-n2c(COc3ccccc3)nnc2SCc2nc3ccccc3[nH]2)cc1	x	x	-3	x	x	x	x
CCCN1C(=O)/C(=C/c2ccc(C)s2)SC1=Nc1ccc(OC)cc1	x	x	1	-16	0	x	x
CCN(CC)CCNC(=O)c1cc2cc(Br)ccc2s1	0	x	56*	x	-9	-10	-4%
C[C@H](CO)N1C[C@H](C)[C@H](CN(C)S(=O)(=O)c2ccccc2)Oc2ncc(-c3cccc(F)c3)cc2C1=O	-2	-4	x	-1	x	8	x

Screening results as filed in PubChem.
